Measurements published in ChEMBL document CHEMBL1926614, “Substituted thiazoles V. synthesis and antitumor activity of novel thiazolo[2,3-b]quinazoline and pyrido[4,3-d]thiazolo[3,2-a]pyrimidine analogues” (2012).
Calls of active or inactive are those of the source. The rule behind the calls is not given here.

Key:
Type in all cases: functional
LOX IMVI = assay: Growth inhibition of human LOXIMVI cells at 10 uM after 48 hrs by coulter counting
Method in brief: (§1)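 Single-dose primary screen across the full NCI 60-cell-line panel. Stocks were made in DMSO and diluted in PBS to a final DMSO below 1%. Cultures at 6 × 10⁴ cells/ml were run in duplicate wells alongside PBS/DMSO vehicle controls at 37 °C in humidified 5% CO₂. Data were expressed as percent growth of treated cells.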

SK-MEL-2 = assay: Growth inhibition of human SK-MEL-2 cells at 10 uM after 48 hrs by coulter counting; details: SK-MEL-2, 48 h, read-out: GI; method in brief: as §1
A549 = assay: Growth inhibition of human A549 cells at 10 uM after 48 hrs by coulter counting; details: A549, 48 h, read-out: GI; method in brief: as §1
EKVX = assay: Growth inhibition of human EKVX cells at 10 uM after 48 hrs by coulter counting; details: read-out: GI; method in brief: as §1
[1] = Cytotoxicity against human melanoma cells after 48 hrs by coulter counting; details: Melanoma cell; for CC50: read-out: LC50 (the source's name)
Method in brief: (§2)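 NCI 60-cell-line panel covering nine tumour subpanels, tested over a 5-log dose range. Compounds were dissolved in DMSO and diluted in phosphate-buffered saline to a final DMSO below 1%. Wells held 6 × 10⁴ cells/ml and were run in duplicate. Controls contained PBS and DMSO at matching dilutions. Incubation was at 37 °C in humidified 5% CO₂. GI₅₀, TGI and LC₅₀ were reported.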

MDA-MB-435 = assay: Growth inhibition of human MDA-MB-435 cells at 10 uM after 48 hrs by coulter counting; method in brief: as §1
[2] = Growth inhibition of human NCI-322M cells at 10 uM after 48 hrs by coulter counting; details: read-out: GI; method in brief: as §1
NCI-H226 = assay: Growth inhibition of human NCI-H226 cells at 10 uM after 48 hrs by coulter counting; details: NCI-H226, 48 h, read-out: GI; method in brief: as §1
SR = assay: Growth inhibition of human SR cells at 10 uM after 48 hrs by coulter counting
Method in brief: (§3)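 Single-dose screen in the NCI 60 human tumor cell line panel (nine subpanels). Compounds dissolved in DMSO and diluted in phosphate buffered saline, keeping final DMSO below 1%. Added in duplicate wells to cells at 6 × 10⁴ cells/ml. Controls held PBS and DMSO at matching dilutions. Incubated at 37 °C, humidified, 5% CO₂. Reported as percent growth of treated cells.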

UACC-257 = assay: Growth inhibition of human UACC257 cells at 10 uM after 48 hrs by coulter counting; details: for inhibition of growth at 10 µM: UACC-257, 48 h, read-out: GI; method in brief: as §3
CCRF-CEM = assay: Growth inhibition of human CCRF-CEM cells at 10 uM after 48 hrs by coulter counting; details: read-out: GI; method in brief: as §1
SK-MEL-28 = assay: Growth inhibition of human SK-MEL-28 cells at 10 uM after 48 hrs by coulter counting; details: SK-MEL-28, 48 h, read-out: GI; method in brief: as §1
[3] = Cytotoxicity against human renal cancer cells after 48 hrs by coulter counting; details: Cancer cell lines; method in brief: as §2
TK-10 = assay: Growth inhibition of human TK10 cells at 10 uM after 48 hrs by coulter counting; details: TK-10, 48 h, read-out: GI; method in brief: as §3
HT-29 = assay: Growth inhibition of human HT-29 cells at 10 uM after 48 hrs by coulter counting; method in brief: as §1
ACHN = assay: Growth inhibition of human ACHN cells at 10 uM after 48 hrs by coulter counting; details: for inhibition of growth at 10 µM: read-out: GI; method in brief: as §1
DU-145 = assay: Growth inhibition of human DU145 cells at 10 uM after 48 hrs by coulter counting; method in brief: as §1
OVCAR-8 = assay: Growth inhibition of human OVCAR8 cells at 10 uM after 48 hrs by coulter counting; details: for inhibition of growth at 10 µM: OVCAR-8, 48 h, read-out: GI; method in brief: as §1

Structure (SMILES)	growth inhibition (GI) (LOX IMVI)	inhibition of growth at 10 µM (SK-MEL-2) [%]	inhibition of growth at 10 µM (A549) [%]	inhibition of growth at 10 µM (EKVX) [%]	GI50 [1] [µM]	TGI [1] [µM]	CC50 [1] [µM]	growth inhibition (GI) (MDA-MB-435)	inhibition of growth at 10 µM [2] [%]	inhibition of growth at 10 µM (NCI-H226) [%]	growth inhibition (GI) (SR)	inhibition of growth at 10 µM (UACC-257) [%]	inhibition of growth at 10 µM (CCRF-CEM) [%]	inhibition of growth at 10 µM (SK-MEL-28) [%]	GI50 [3] [µM]	LC50 (concentration giving 50% net cell kill) [3] [µM]	TGI [3] [µM]	inhibition of growth at 10 µM (TK-10) [%]	growth inhibition (GI) (HT-29)	growth inhibition (GI) (DU-145)	further results
CCN1CC2=C(N=C3SC=CN3C2c2ccc(OC)cc2)/C(=C/c2ccc(OC)cc2)C1 (stereo unspecified)	Active	> 10	66.3	51.9	3.5	10.9	55	Active	29	88	Active	44.8	97.3	10.9	2.3	24.9	6	70	Active	Active	inhibition of growth at 10 µM (ACHN): 83%; growth inhibition (GI) (OVCAR-8): Active
CCN1CC2=C(N=C3SC=CN3C2c2ccc(OC)c(OC)c2)/C(=C/c2ccc(OC)c(OC)c2)C1 (stereo unspecified)	Active	11.5	61.1	27.1	3.4	10.1	44.6	Active	19.1	53.2	Active	63.2	94	61.3	3.1	52.8	9.8	46.5	Active	Active	inhibition of growth at 10 µM (ACHN): 79.5%; inhibition of growth at 10 µM (OVCAR-8): 95.9%
CCN1CC2=C(N=C3SC=C(C)N3C2c2ccc(OC)c(OC)c2)/C(=C/c2ccc(OC)c(OC)c2)C1 (stereo unspecified)	Active	27.4	93.2	37.5	2.7	10.8	54.4	Active	63.6	98.2	Active	–	97.8	96.5	2.5	47.1	8.9	98.8	Active	Active	growth inhibition (GI) (UACC-257): Active; growth inhibition (GI) (ACHN): Active; inhibition of growth at 10 µM (OVCAR-8): 96.5%
